The source of these data is ChEMBL document CHEMBL1781924, “Inhibitors of the NF-kappaB activation pathway from Cryptocarya rugulosa” (J Nat Prod, 2009).

A word on the IC50: it is the midpoint of a concentration-inhibition curve.

Calls of active or inactive are those of the source. No cut-off for these calls is given here.

The subject of assay [1] is OCI-Ly3. The assay is described as follows: Induction of IkappaB in human OCI-LY3 cells assessed as fold increase in luciferase reporter gene at 11 uM. The class given is functional, cell-based.
Assay [2] has as its system OCI-Ly3. Briefly: Induction of IkappaB in human OCI-LY3 cells assessed as fold increase in luciferase reporter gene. Format: functional, cell-based. For orientation: A reporter such as luciferase makes a cellular process visible.
Assay [3] has as its system OCI-Ly3. The assay is described as follows: Induction of IkappaB in human OCI-LY3 cells assessed as fold increase in luciferase reporter gene after 10 hrs. Format: functional, cell-based. To be noted: TDE = time-dependent effect.
Assay [4] has as its target T1, Inhibitor of nuclear factor kappa-B kinase subunit beta (Homo sapiens) (UniProt O14920).
T1 sequence (whole entry): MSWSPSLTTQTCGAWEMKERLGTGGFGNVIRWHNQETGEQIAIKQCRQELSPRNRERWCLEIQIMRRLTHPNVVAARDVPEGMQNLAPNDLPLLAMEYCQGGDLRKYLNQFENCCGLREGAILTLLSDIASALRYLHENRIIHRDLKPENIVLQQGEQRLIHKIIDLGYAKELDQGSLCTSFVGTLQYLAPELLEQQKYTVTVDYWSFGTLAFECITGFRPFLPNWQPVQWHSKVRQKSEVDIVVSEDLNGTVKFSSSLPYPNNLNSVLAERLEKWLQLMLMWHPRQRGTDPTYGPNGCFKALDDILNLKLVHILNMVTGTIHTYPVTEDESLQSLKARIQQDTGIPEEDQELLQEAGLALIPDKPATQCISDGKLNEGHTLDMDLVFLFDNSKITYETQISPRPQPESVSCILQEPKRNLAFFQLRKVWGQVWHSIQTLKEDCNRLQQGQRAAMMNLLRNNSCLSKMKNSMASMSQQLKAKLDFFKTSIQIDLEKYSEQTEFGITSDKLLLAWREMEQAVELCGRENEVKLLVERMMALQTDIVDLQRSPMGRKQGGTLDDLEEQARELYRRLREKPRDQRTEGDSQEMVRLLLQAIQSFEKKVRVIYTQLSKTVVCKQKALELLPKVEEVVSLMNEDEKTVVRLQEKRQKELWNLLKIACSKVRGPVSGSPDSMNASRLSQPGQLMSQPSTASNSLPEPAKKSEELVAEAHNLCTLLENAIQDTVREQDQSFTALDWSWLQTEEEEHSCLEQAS
The assay is described as follows: Inhibition of IKK-beta in human OCI-LY10 cells assessed as decrease in renilla values at 2.5 to 10 ug/ml after 10 hrs by IkB-photinus/Renilla assay. The class given is cell-based. Summed up: (§1)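 OCI-Ly3, OCI-Ly10 and OCI-Ly19 cells stably coexpressing an IκB-Photinus fusion reporter and unmodified Renilla luciferase, in phenol red-free IMDM with 20% heparinized human plasma. Cells were exposed to compound at 37 °C, 5% CO2 for 2.5, 5 or 10 h, then pelleted, lysed and given dual luciferase substrates. Photinus/Renilla ratio and Renilla alone were normalized to the untreated control mean.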

The target of assay [5] is T1, Inhibitor of nuclear factor kappa-B kinase subunit beta (Homo sapiens). The assay is described as follows: Inhibition of IKK-beta in human OCI-LY3 cells assessed as decrease in renilla values at 2.5 to 5 ug/ml after 10 hrs by IkB-photinus/Renilla assay. The class given is cell-based. To be noted: 5 to 10 ug/ml, in the assay text read “at 5 to 10 ug/ml” for “at 2.5 to 5 ug/ml”. Summed up: as §1

For assay [6] the target is unchanged. Briefly: Inhibition of IKK-beta in human OCI-LY19 cells assessed as decrease in renilla values at 10 ug/ml after 2.5 to 10 hrs by IkB-photinus/Renilla assay. The class given is cell-based. The method, boiled down:
as §1

The target is the same in assay [7]. The assay is described as follows: Inhibition of IKK-beta in human OCI-LY19 cells assessed as decrease in renilla values at 10 ug/ml after 10 hrs by IkB-photinus/Renilla assay. Format: cell-based. Summed up: as §1
The test system of a further assay is KB. Briefly: Cytotoxicity against human KB cells. The class given is functional, cell-based.
The subject of assay [8] is K562. The assay is described as follows: Cytotoxicity against doxorubicin-resistant human K562 cells. Format: functional, cell-based.
Assay [9] concerns K562. Briefly: Cytotoxicity against human K562 cells. Format: functional, cell-based.
The subject of assay [10] is OCI-Ly3. Briefly: Induction of IkappaB in human OCI-LY3 cells assessed as fold increase in luciferase reporter gene at 16 uM. Format: functional, cell-based.

For the compound `O=C(/C=C/C[C@@H]1CC=CC(=O)O1)CCc1ccccc1`, the result in the assay on OCI-Ly3 [1] was Active. The Activity result with OCI-Ly3 [2] was “Dose-dependent effect”; in the assay with OCI-Ly3 [3], “tde”. Also, the inhibition entry in assay [4], in assay [5] and in assay [6] was “Active” in each case. The inhibition result in [7] was “inactive”.
With `O=C1C[C@@H]2/C(=C(O)\C=C\c3ccccc3)C(=O)C=C[C@@H]2O1` [CRYPTOCARYONE], the IC50 with KB, with K562 [8] and in the assay on K562 [9] was 1.8 µM each time. Further, in the assay with OCI-Ly3 [10], the result was Active. In addition, the Activity result with OCI-Ly3 [2] was “Dose-dependent effect”; with OCI-Ly3 [3] it was “tde”.
